Experimental data published in ChEMBL document CHEMBL1136006, “New PET imaging agent for the serotonin transporter: [(18)F]ACF (2-[(2-amino-4-chloro-5-fluorophenyl)thio]-N,N-dimethyl-benzenmethanamine)” (J Med Chem, 2002).

Experiments:
[1] = organism: Rattus norvegicus; assay: Organ distribution of [18F]ACF radiolabeled compound in rat brain after 240 min; type: ADME, organism-based; details: in vivo, 4 h
Procedure, shortened: (§1)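 Rats, three per time point, under ether anesthesia; 30 μCi tracer in 0.2 mL saline injected into femoral vein. Sacrificed by cardiac excision under ether at 2, 30, 60, 120 or 240 min. Organs removed, weighed and counted; % dose/organ calculated against counts of 1% of initial dose counted at the same time. Average of three rats ± SD.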

[2] = organism: Rattus norvegicus; assay: Organ distribution of [18F]ACF radiolabeled compound in rat kidney after 30 min; type: ADME, organism-based; details: in vivo, 0.5 h; procedure, shortened: as §1
[3] = organism: Rattus norvegicus; assay: Organ distribution of [18F]ACF radiolabeled compound in rat heart after 2 min; type: ADME, organism-based; details: in vivo; procedure, shortened: as §1
[4] = organism: Rattus norvegicus; assay: Organ distribution of [18F]ACF radiolabeled compound in rat bone after 2 min; type: ADME, organism-based, Bone element; details: in vivo; procedure, shortened: as §1
[5] = organism: Rattus norvegicus; assay: Ratio of regional brain distribution of [18F]-ACF radiolabeled compound in rat cerebellum to that of cerebellum after 60 min; type: ADME, organism-based; details: in vivo, 1 h
Procedure, shortened: (§2)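 Rats, three per time point, given 30 μCi tracer in 0.2 mL saline into femoral vein under ether anesthesia; killed at 2, 30, 60, 120 or 240 min. Cortex, striatum, hippocampus, cerebellum, hypothalamus and rest of brain dissected, weighed, counted; % dose/g against diluted initial dose, then each region divided by cerebellum. Average of three rats ± SD.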

[6] = Effect of pretreatment with nisoxatine with a dose of 2 mg/kg (i.v.) on specific binding of [18F]ACF in rat brain cerebellum; type: functional, organism-based; parameters: dose 2 mg/kg
Procedure, shortened: (§3)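 Rats pretreated iv with drug (2 mg/kg) or saline 5 min before iv [18F]ACF (50 μCi). Sacrificed 1 h after tracer. Brain regions were dissected, weighed and counted, and % dose/g was calculated against a diluted initial dose. Drug-treated rats were compared with saline controls by ANOVA/Dunnett's test (p<0.05). Three rats per point, average ± SD.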

[7] = organism: Rattus norvegicus; assay: Organ distribution of [18F]-ACF radiolabeled compound in rat skin after 240 min; type: ADME, organism-based; details: in vivo, 4 h
Procedure, shortened: (§4)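 Under ether anesthesia, 30 μCi no-carrier-added tracer in 0.2 mL saline injected into the femoral vein. Rats killed by cardiac excision at the stated time. Organs were removed, weighed and counted; % dose/organ was calculated against counts of a 1% initial-dose standard. Three rats per time, average ± SD.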

[8] = organism: Rattus norvegicus; assay: Organ distribution of [18F]ACF radiolabeled compound in rat spleen after 2 min; type: ADME, organism-based; details: in vivo; procedure, shortened: as §1
[9] = test system: Rattus norvegicus; assay: Ratio of effect of pretreatment with nisoxatine with a dose of 2 mg/kg (i.v.) on specific binding of [18F]ACF in rat brain striatum to that of cerebellum; type: ADME, organism-based; parameters: dose 2 mg/kg, route intravenous; details: in vivo, iv
Procedure, shortened: (§5)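 Rats (three per point) pretreated iv with competing drug at 2 mg/kg or saline (control) 5 min before iv [18F]ACF (50 μCi). At 1 h post tracer, brain regions (cortex, striatum, hippocampus, cerebellum, hypothalamus, remainder) dissected, weighed, counted as % dose/g and expressed as ratio to cerebellum. Average ± SD; ANOVA with Dunnett's test vs saline controls, p < 0.05.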

[10] = test system: Rattus norvegicus; assay: Ratio of effect of pretreatment with nisoxatine with a dose of 2 mg/kg (i.v.) on specific binding of [18F]ACF in rat brain remainder to that of cerebellum; type: ADME, organism-based; parameters: dose 2 mg/kg, route intravenous; details: in vivo, iv; procedure, shortened: as §5
[11] = organism: Rattus norvegicus; assay: Ratio of regional brain distribution of [18F]ACF radiolabeled compound in rat striatum to that of cerebellum after 30 min; type: ADME, organism-based; details: in vivo, 0.5 h
Procedure, shortened: (§6)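 Rats (three per group) under ether anesthesia got 30 μCi tracer in 0.2 mL saline into the femoral vein and were killed by cardiac excision at the stated time. Cortex, striatum, hippocampus, cerebellum, hypothalamus and the rest of brain were dissected, weighed and gamma counted. %dose/g was taken against counts of a diluted initial dose. Regional ratios are each region's %dose/g over cerebellum's. Mean ± SD.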

[12] = organism: Rattus norvegicus; assay: Ratio of regional brain distribution of [18F]-ACF radiolabeled compound in rat hypothalamus to that of cerebellum after 60 min; type: ADME, organism-based; details: in vivo, 1 h; procedure, shortened: as §6
[13] = test system: Rattus norvegicus; assay: Effect of pretreatment with nisoxatine with a dose of 2 mg/kg (i.v.) on specific binding of [18F]ACF in rat brain hypothalamus; type: ADME, organism-based; parameters: dose 2 mg/kg, route intravenous; details: in vivo, iv; procedure, shortened: as §3
[14] = organism: Rattus norvegicus; assay: Organ distribution of [18F]ACF radiolabeled compound in rat kidney after 120 min; type: ADME, organism-based; details: in vivo, 2 h; procedure, shortened: as §1
[15] = test system: Rattus norvegicus; assay: Ratio of effect of pretreatment with nisoxatine with a dose of 2 mg/kg (i.v.) on specific binding of [18F]ACF in rat brain cortex to that of cerebellum; type: ADME, organism-based; parameters: dose 2 mg/kg, route intravenous; details: in vivo, iv; procedure, shortened: as §5
[16] = organism: Rattus norvegicus; assay: Regional brain distribution of [18F]-ACF radiolabeled compound in rat hypothalamus after 240 min; type: ADME, organism-based; details: in vivo, 4 h; procedure, shortened: as §6
[17] = organism: Rattus norvegicus; assay: Ratio of regional brain distribution of [18F]ACF radiolabeled compound in rat cerebellum to that of cerebellum after 240 min; type: ADME, organism-based; details: in vivo, 4 h; procedure, shortened: as §6
[18] = organism: Rattus norvegicus; assay: Organ distribution of [18F]-ACF radiolabeled compound in rat lung after 2 min; type: ADME, organism-based; details: in vivo; procedure, shortened: as §4
[19] = organism: Rattus norvegicus; assay: Regional brain distribution of [18F]-ACF radiolabeled compound in rat cerebellum after 240 min; type: ADME, organism-based; details: in vivo, 4 h; procedure, shortened: as §6
[20] = test system: Rattus norvegicus; assay: Effect of pretreatment with methylphenidate with a dose of 2 mg/kg (i.v.) on specific binding of [18F]ACF in rat brain hippocampus; type: ADME, organism-based; parameters: dose 2 mg/kg, route intravenous; details: in vivo, iv; procedure, shortened: as §3
[21] = test system: Rattus norvegicus; assay: Effect of pretreatment with methylphenidate with a dose of 2 mg/kg (i.v.) on specific binding of [18F]-ACF in rat brain striatum; type: ADME, organism-based; parameters: dose 2 mg/kg, route intravenous; details: in vivo, iv; procedure, shortened: as §3
[22] = organism: Rattus norvegicus; assay: Organ distribution of [18F]ACF radiolabeled compound in rat bone after 120 min; type: ADME, organism-based, Bone element; details: in vivo, 2 h; procedure, shortened: as §1
[23] = test system: Rattus norvegicus; assay: Effect of pretreatment with (+)-McN5652 with a dose of 2 mg/kg (i.v.) on specific binding of [18F]ACF in rat brain blood; type: ADME, organism-based; parameters: dose 2 mg/kg, route intravenous; details: in vivo, iv; procedure, shortened: as §3
[24] = organism: Rattus norvegicus; assay: Ratio of regional brain distribution of [18F]-ACF radiolabeled compound in rat hippocampus to that of cerebellum after 2 min; type: ADME, organism-based; details: in vivo; procedure, shortened: as §2
[25] = organism: Rattus norvegicus; assay: Regional brain distribution of [18F]-ACF radiolabeled compound in rat cortex after 240 min; type: ADME, organism-based; details: in vivo, 4 h; procedure, shortened: as §6
[26] = test system: Rattus norvegicus; assay: Effect of pretreatment with methylphenidate with a dose of 2 mg/kg (i.v.) on specific binding of [18F]ACF in rat brain blood; type: ADME, organism-based; parameters: dose 2 mg/kg, route intravenous; details: in vivo, iv; procedure, shortened: as §3
[27] = organism: Rattus norvegicus; assay: Organ distribution of [18F]ACF radiolabeled compound in rat blood after 2 min; type: ADME, organism-based; details: in vivo; procedure, shortened: as §1
[28] = test system: Rattus norvegicus; assay: Ratio of effect of pretreatment with methylphenidate with a dose of 2 mg/kg (i.v.) on specific binding of [18F]ACF in rat brain striatum to that of cerebellum; type: ADME, organism-based; parameters: dose 2 mg/kg, route intravenous; details: in vivo, iv; procedure, shortened: as §5
[29] = organism: Rattus norvegicus; assay: Regional brain distribution of [18F]ACF radiolabeled compound in rat cerebellum after 30 min; type: ADME, organism-based; details: in vivo, 0.5 h; procedure, shortened: as §6
[30] = organism: Rattus norvegicus; assay: Regional brain distribution of [18F]ACF radiolabeled compound in rat hippocampus after 60 min; type: ADME, organism-based; details: in vivo, 1 h; procedure, shortened: as §6
[31] = organism: Rattus norvegicus; assay: Organ distribution of [18F]-ACF radiolabeled compound in rat bone after 240 min; type: ADME, organism-based, Bone element; details: in vivo, 4 h; procedure, shortened: as §4
[32] = test system: Rattus norvegicus; assay: Effect of pretreatment with (+)-McN5652 with a dose of 2 mg/kg (i.v.) on specific binding of [18F]ACF in rat brain remainder; dose/g; type: ADME, organism-based; parameters: dose 2 mg/kg, route intravenous; details: in vivo, iv; procedure, shortened: as §3
[33] = organism: Rattus norvegicus; assay: Organ distribution of [18F]ACF radiolabeled compound in rat bone after 60 min; type: ADME, organism-based, Bone element; details: in vivo, 1 h; procedure, shortened: as §1
[34] = test system: Rattus norvegicus; assay: Ratio of effect of pretreatment with (+)-McN5652 with a dose of 2 mg/kg (i.v.) on specific binding of [18F]ACF in rat brain striatum to that of cerebellum; type: ADME, organism-based; parameters: dose 2 mg/kg, route intravenous; details: in vivo, iv; procedure, shortened: as §5
[35] = organism: Rattus norvegicus; assay: Organ distribution of [18F]ACF radiolabeled compound in rat kidney after 2 min; type: ADME, organism-based; details: in vivo; procedure, shortened: as §1
[36] = organism: Rattus norvegicus; assay: Regional brain distribution of [18F]ACF radiolabeled compound in rat cerebellum after 60 min; type: ADME, organism-based; details: in vivo, 1 h; procedure, shortened: as §6

Q: Which Dose/g [1] does the source give for `CN(C)Cc1ccccc1Sc1cc(F)c(Cl)cc1N` here?
A: 0.06 % dose/organ

Q: What about the Dose/g [2] of the same molecule?
A: 2.64 % dose/organ

Q: And the Dose/g [3]?
A: 1.69 % dose/organ

Q: And the Dose/g [4]?
A: 0.01 % dose/organ

Q: What about the Ratio [5] of the same molecule?
A: 1

Q: And the Dose/g [6]?
A: 0.19%

Q: And the Dose/g [7]?
A: 1.53 % dose/organ

Q: And the Dose/g [8]?
A: 0.64 % dose/organ

Q: And the Ratio [9]?
A: 2.5

Q: What about the Ratio [10] of the same molecule?
A: 2.17

Q: And the Ratio [11]?
A: 2.06

Q: And the Ratio [12]?
A: 3.53

Q: And the Dose/g [13]?
A: 0.55%

Q: What about the Dose/g [14] of the same molecule?
A: 0.78 % dose/organ

Q: And the Ratio [15]?
A: 1.94

Q: And the Dose/g [16]?
A: 0.05%

Q: What about the Ratio [17] of the same molecule?
A: 1

Q: And the Dose/g [18]?
A: 14.9 % dose/organ

Q: What about the Dose/g [19] of the same molecule?
A: 0.02%

Q: What about the Dose/g [20] of the same molecule?
A: 0.43%

Q: What about the Dose/g [21] of the same molecule?
A: 0.47%

Q: What about the Dose/g [22] of the same molecule?
A: 0.28 % dose/organ

Q: What about the Dose/g [23] of the same molecule?
A: 0.26%

Q: And the Ratio [24]?
A: 1.24

Q: And the Dose/g [25]?
A: 0.03%

Q: And the Dose/g [26]?
A: 0.28%

Q: And the Dose/g [27]?
A: 6.56 % dose/organ

Q: What about the Ratio [28] of the same molecule?
A: 2.75

Q: What about the Dose/g [29] of the same molecule?
A: 0.37%

Q: And the Dose/g [30]?
A: 0.45%

Q: And the Dose/g [31]?
A: 0.27 % dose/organ

Q: What about the Dose/g [32] of the same molecule?
A: 0.23%

Q: What about the Dose/g [33] of the same molecule?
A: 0.08 % dose/organ

Q: What about the Ratio [34] of the same molecule?
A: 1.48

Q: And the Dose/g [35]?
A: 6.97 % dose/organ

Q: And the Dose/g [36]?
A: 0.15%
